Assay results reported in ChEMBL document CHEMBL3868612, “Discovery of a potent and selective ROMK inhibitor with improved pharmacokinetic properties based on an octahydropyrazino[2,1-c][1,4]oxazine scaffold” (Bioorg Med Chem Lett, 2016).

Tests used:
[1] = target: T1, Voltage-gated inwardly rectifying potassium channel KCNH2 (Homo sapiens, UniProt Q12809); assay: Displacement of 35S-MK499 from human ERG expressed in HEK293 cell membranes
Procedure, shortened: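 Membranes were prepared from HEK-293 cells stably expressing hERG. Binding was measured as displacement of 35S-MK499.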

CHO = assay: Selectivity ratio of IC50 for displacement of 35S-MK499 from human ERG to IC50 for human ROMK expressed in CHO cells; assay type: cell-based
[2] = target: T2, ATP-sensitive inward rectifier potassium channel 1 (Homo sapiens, UniProt P48048); assay: Inhibition of human ROMK expressed in CHO cells after 6 mins at -70 mV holding potential by electrophysiology method; assay type: cell-based
T2 sequence (P48048 whole entry): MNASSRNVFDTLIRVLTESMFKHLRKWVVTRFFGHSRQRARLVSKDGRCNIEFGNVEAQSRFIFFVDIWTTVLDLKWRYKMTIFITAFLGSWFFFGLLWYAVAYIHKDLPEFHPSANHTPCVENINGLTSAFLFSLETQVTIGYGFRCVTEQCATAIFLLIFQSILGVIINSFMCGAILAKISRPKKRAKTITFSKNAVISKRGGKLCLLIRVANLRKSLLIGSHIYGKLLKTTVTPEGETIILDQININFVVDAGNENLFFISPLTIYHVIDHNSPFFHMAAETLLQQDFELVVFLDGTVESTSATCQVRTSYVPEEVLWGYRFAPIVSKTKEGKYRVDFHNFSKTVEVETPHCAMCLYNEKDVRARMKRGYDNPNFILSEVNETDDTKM

[3] = target: T1, Voltage-gated inwardly rectifying potassium channel KCNH2; assay: Inhibition of human ERG by electrophysiology method
[4] = Dose normalized AUC in Sprague-Dawley rat at 1 mg/kg, po; assay type: ADME, organism-based; settings: in vivo
[5] = Oral bioavailability in Sprague-Dawley rat at 1 mg/kg; assay type: ADME, organism-based; settings: in vivo
[6] = Half life in Sprague-Dawley rat at 0.5 mg/kg, iv or 1 mg/kg, po; assay type: ADME, organism-based; settings: in vivo
[7] = Half life in po dosed human; assay type: ADME, organism-based; settings: in vivo
[8] = Half life in Sprague-Dawley rat at 1 mg/kg, iv or 2 mg/kg, po; assay type: ADME, organism-based; settings: in vivo
[9] = Oral bioavailability in Sprague-Dawley rat at 2 mg/kg; assay type: ADME, organism-based; settings: in vivo
[10] = Dose normalized AUC in Sprague-Dawley rat at 2 mg/kg, po; assay type: ADME, organism-based; settings: in vivo

T1 sequence (Q12809 whole entry): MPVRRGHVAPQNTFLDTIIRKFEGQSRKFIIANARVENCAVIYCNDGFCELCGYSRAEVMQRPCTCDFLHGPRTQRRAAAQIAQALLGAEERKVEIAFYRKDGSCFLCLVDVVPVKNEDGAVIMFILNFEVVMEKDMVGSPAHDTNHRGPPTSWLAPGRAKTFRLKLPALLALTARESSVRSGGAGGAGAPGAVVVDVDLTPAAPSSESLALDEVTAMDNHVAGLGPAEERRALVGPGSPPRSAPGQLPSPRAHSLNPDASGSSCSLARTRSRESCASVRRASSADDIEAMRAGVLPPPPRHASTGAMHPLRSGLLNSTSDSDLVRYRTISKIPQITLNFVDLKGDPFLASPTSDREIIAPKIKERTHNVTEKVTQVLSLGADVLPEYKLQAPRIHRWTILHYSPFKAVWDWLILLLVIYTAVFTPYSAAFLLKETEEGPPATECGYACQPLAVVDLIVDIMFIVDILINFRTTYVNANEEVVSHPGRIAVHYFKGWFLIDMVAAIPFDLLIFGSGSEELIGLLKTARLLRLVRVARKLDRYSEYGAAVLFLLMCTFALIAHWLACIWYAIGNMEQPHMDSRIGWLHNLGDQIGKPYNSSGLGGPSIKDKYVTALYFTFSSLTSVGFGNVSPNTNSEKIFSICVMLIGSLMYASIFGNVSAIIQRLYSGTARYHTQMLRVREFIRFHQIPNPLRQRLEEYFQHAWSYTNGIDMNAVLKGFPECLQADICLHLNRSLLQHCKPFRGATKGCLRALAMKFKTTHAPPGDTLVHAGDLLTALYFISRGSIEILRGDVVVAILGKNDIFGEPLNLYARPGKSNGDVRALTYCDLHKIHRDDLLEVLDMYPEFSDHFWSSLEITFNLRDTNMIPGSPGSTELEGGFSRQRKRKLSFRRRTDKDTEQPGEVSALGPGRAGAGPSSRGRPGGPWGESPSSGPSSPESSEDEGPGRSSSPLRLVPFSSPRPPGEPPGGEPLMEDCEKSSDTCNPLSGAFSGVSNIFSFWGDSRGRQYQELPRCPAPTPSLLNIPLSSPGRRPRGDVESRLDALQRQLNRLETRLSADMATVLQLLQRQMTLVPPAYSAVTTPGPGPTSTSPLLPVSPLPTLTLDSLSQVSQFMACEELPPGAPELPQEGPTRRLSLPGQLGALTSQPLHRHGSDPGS

Cc1c([C@H]2CN3CCN(C(=O)Cc4ccc(-n5cnnn5)nc4)C[C@@H]3CO2)ccc2c1COC2=O
IC50 [1]: 53400 nM
Ratio IC50 (CHO): 508
IC50 [2]: 105 nM

O=C1OCCc2cc([C@H]3CN4CCN(C(=O)Cc5ccc(-n6cnnn6)nc5)C[C@H]4CO3)ccc21
IC50 [2]: 205 nM

O=C(Cc1ccc(-n2cnnn2)nc1)N1CCN2C[C@@H](c3ccc4nonc4c3)OC[C@@H]2C1
IC50 [2]: 45 nM

Cc1c([C@@H]2CN3CCN(C(=O)Cc4cnc(-n5cnnn5)nc4)C[C@H]3CO2)ccc(F)c1C#N
IC50 [2]: 18 nM

Cc1c([C@H]2CN3CCN(C(=O)Cc4cnc(-n5cnnn5)cn4)C[C@H]3CO2)ccc(F)c1C#N
IC50 [3]: 12300 nM
IC50 [2]: 107 nM

Cc1c([C@@H]2CN3CCN(C(=O)Cc4ccc(-n5cnnn5)nc4)C[C@@H]3CO2)ccc2c1COC2=O
IC50 [3]: 74900 nM
AUC/dose [4]: 2.02 µM·kg·h/mg
bioavailability [5]: 100%
half-life [6]: 48 min
IC50 [1]: 59400 nM
Ratio IC50 (CHO): 690
IC50 [2]: 86 nM

Cc1c([C@H]2CN3CCN(C(=O)Cc4ccc(-n5cnnn5)nc4)C[C@H]3CO2)ccc(F)c1C#N
IC50 [3]: 12500 nM
AUC/dose [4]: 1.8 µM·kg·h/mg
bioavailability [5]: 69%
half-life [6]: 87.6 min
IC50 [2]: 41 nM

Cc1c(C#N)cccc1[C@@H]1CN2CCN(C(=O)Cc3ccc(-n4cnnn4)nc3)C[C@H]2CO1
IC50 [2]: 50 nM

O=C(Cc1ccc(-n2cnnn2)nc1)N1CCN2C[C@H](c3ccc4nonc4c3)OC[C@@H]2C1
IC50 [2]: 104 nM

Cc1c([C@@H]2CN3CCN(C(=O)Cc4ccc(-n5cnnn5)nc4)C[C@H]3CO2)ccc(F)c1C#N
IC50 [3]: 10000 nM
AUC/dose [4]: 1 µM·kg·h/mg
bioavailability [5]: 57%
half-life [6]: 63 min
IC50 [2]: 36 nM

O=C1OCCc2cc([C@H]3CN4CCN(C(=O)Cc5ccc(-n6cnnn6)nc5)C[C@@H]4CO3)ccc21
AUC/dose [4]: 2.25 µM·kg·h/mg
bioavailability [5]: 98%
half-life [6]: 45 min
IC50 [2]: 165 nM

Cc1c([C@H]2CN3CCN(C(=O)Cc4ccc(-n5cnnn5)nc4)C[C@H]3CO2)ccc2nonc12
IC50 [3]: 10000 nM
AUC/dose [4]: 1.8 µM·kg·h/mg
bioavailability [5]: 100%
half-life [6]: 58.2 min
IC50 [2]: 83 nM

O=C1OCCc2cc([C@@H]3CN4CCN(C(=O)Cc5cnc(-n6cnnn6)nc5)C[C@H]4CO3)ccc21
IC50 [3]: > 90000 nM
AUC/dose [4]: 0.18 µM·kg·h/mg
bioavailability [5]: 12%
half-life [6]: 29.4 min
IC50 [2]: 260 nM

Cc1cccc(Nc2ccncc2S(=O)(=O)NC(=O)NC(C)C)c1 [TORSEMIDE]
half-life [7]: 180 min

O=C1OCCc2cc([C@@H]3CN4CCN(C(=O)Cc5ccc(-n6cnnn6)cc5)C[C@H]4CO3)ccc21
IC50 [3]: > 30000 nM

Cc1c(C#N)cccc1[C@@H]1CN2CCN(C(=O)Cc3ccc(-n4cnnn4)nc3)C[C@@H]2CO1
IC50 [3]: 14800 nM
AUC/dose [4]: 2 µM·kg·h/mg
bioavailability [5]: 67%
half-life [6]: 98.4 min
IC50 [2]: 27 nM

Cc1c([C@H]2CN3CCN(C(=O)Cc4ccc(-n5cnnn5)nc4)C[C@@H]3CN2)ccc2c1COC2=O
IC50 [1]: 22000 nM
Ratio IC50 (CHO): 157
IC50 [2]: 140 nM

Cc1c([C@H]2CN3CCN(C(=O)Cc4ccc(-n5cnnn5)cn4)C[C@H]3CO2)ccc(F)c1C#N
IC50 [3]: 19900 nM
bioavailability [5]: 68%
half-life [6]: 57.6 min
IC50 [2]: 70 nM

Cc1c([C@H]2CN3CCN(C(=O)Cc4ccc(-n5cnnn5)nn4)C[C@H]3CO2)ccc(F)c1C#N
IC50 [2]: 86 nM

O=C1OCCc2cc([C@@H]3CN4CCN(C(=O)Cc5ccc(-n6cnnn6)nc5)C[C@H]4CO3)ccc21
AUC/dose [4]: 1.4 µM·kg·h/mg
bioavailability [5]: 65%
half-life [6]: 51 min
IC50 [2]: 57 nM

Cc1c([C@@H]2CN3CCN(C(=O)Cc4ccc(-n5cnnn5)nc4)C[C@H]3CO2)ccc2c1COC2=O
IC50 [3]: 19700 nM
AUC/dose [4]: 2.05 µM·kg·h/mg
bioavailability [5]: 82%
half-life [6]: 60 min
IC50 [1]: 21100 nM
Ratio IC50 (CHO): 325
IC50 [2]: 65 nM

Cc1c([C@@H]2CN3CCN(C(=O)Cc4cnc(-n5cnnn5)cn4)C[C@H]3CO2)ccc(F)c1C#N
IC50 [3]: 10000 nM
AUC/dose [4]: 4.64 µM·kg·h/mg
bioavailability [5]: 100%
half-life [6]: 84 min
IC50 [2]: 33 nM

Cc1c(C#N)cccc1[C@H]1CN2CCN(C(=O)Cc3ccc(-n4cnnn4)nc3)C[C@H]2CO1
IC50 [3]: 17600 nM
IC50 [2]: 112 nM

Cc1c([C@@H]2CN3CCN(C(=O)Cc4ccc(-n5cnnn5)nc4)C[C@H]3CO2)ccc2nonc12
IC50 [3]: > 10000 nM
IC50 [2]: 72 nM

Cc1c([C@H]2CN3CCN(C(=O)Cc4ccc(-n5cnnn5)nc4)C[C@H]3CO2)ccc2c1COC2=O
IC50 [3]: 56500 nM
AUC/dose [4]: 0.32 µM·kg·h/mg
bioavailability [5]: 46%
half-life [6]: 40.2 min
IC50 [1]: 26800 nM
Ratio IC50 (CHO): 305
IC50 [2]: 88 nM

Cc1c([C@@H]2CN3CCN(C(=O)Cc4ccc(-n5cnnn5)nc4)C[C@@H]3CO2)ccc(F)c1C#N
IC50 [3]: > 10000 nM
IC50 [2]: 60 nM

Cc1c([C@H]2CN3CCN(C(=O)Cc4cnc(-n5cnnn5)nc4)C[C@H]3CO2)ccc(F)c1C#N
half-life [8]: 81.6 min
bioavailability [9]: 54%
IC50 [2]: 39 nM
AUC/dose [10]: 1.01 µM·kg·h/mg

Cc1c([C@@H]2CN3CCN(C(=O)Cc4ccc(-n5cnnn5)nc4)C[C@H]3CS2)ccc2c1COC2=O
IC50 [1]: 8900 nM
Ratio IC50 (CHO): 89
IC50 [2]: 100 nM
